Reference: ChEMBL document CHEMBL1949497, “Synthesis and antihormonal properties of novel 11β-benzoxazole-substituted steroids” (Bioorg Med Chem Lett, 2012)

Columns and labels:
T47D = test: Selectivity ratio of IC50 for progesterone receptor in human T47D cells to IC50 for glucocorticoid receptor in human A549 cells; type: cell-based
In short: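 Ratio calculated by dividing the IC50 from the T47D alkaline phosphatase assay by the IC50 from the A549 cell-based functional assay, with both measured in this work. It serves as an index of how well PR and GR antagonism are separated. Mifepristone was run alongside as the reference compound.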

Progesterone receptor = biological target: T1, Progesterone receptor (Homo sapiens, UniProt P06401); test: Antagonist activity at progesterone receptor in human T47D cells assessed as inhibition of progesterone-induced alkaline phosphatase activity after 24 hrs by luminescence based assay; type: functional, cell-based
T1 sequence (P06401 whole entry): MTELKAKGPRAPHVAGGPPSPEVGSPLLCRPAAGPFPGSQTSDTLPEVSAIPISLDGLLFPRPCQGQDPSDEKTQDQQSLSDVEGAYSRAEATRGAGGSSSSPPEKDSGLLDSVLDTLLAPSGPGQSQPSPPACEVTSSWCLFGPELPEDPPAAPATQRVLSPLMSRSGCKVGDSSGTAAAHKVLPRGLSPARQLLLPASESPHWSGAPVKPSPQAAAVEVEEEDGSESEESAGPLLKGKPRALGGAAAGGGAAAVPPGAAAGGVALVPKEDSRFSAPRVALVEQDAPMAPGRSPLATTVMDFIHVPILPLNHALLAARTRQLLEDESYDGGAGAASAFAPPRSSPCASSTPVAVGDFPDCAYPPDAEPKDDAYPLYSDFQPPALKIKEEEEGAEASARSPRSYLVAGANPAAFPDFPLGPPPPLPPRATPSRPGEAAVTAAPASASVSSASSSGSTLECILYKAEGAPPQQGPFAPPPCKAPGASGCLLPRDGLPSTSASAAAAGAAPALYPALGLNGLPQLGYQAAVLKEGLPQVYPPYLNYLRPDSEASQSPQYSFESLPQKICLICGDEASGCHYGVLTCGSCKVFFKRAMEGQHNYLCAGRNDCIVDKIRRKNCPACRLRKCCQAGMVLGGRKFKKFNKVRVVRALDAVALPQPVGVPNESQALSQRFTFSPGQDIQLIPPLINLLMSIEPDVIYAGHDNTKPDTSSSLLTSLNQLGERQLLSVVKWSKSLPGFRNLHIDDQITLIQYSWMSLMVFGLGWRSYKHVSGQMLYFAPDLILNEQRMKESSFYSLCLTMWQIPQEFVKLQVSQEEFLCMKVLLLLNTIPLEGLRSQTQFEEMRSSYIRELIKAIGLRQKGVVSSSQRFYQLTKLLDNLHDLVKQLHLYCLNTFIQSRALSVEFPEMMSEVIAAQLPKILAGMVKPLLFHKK

Glucocorticoid receptor = biological target: T2, Glucocorticoid receptor (Homo sapiens, UniProt P04150); test: Antagonist activity at glucocorticoid receptor in human A549 cells assessed as inhibition of dexamethasone-induced transcription at GRE after 24 hrs by luciferase reporter gene assay; type: functional, cell-based
T2 sequence (P04150 whole entry): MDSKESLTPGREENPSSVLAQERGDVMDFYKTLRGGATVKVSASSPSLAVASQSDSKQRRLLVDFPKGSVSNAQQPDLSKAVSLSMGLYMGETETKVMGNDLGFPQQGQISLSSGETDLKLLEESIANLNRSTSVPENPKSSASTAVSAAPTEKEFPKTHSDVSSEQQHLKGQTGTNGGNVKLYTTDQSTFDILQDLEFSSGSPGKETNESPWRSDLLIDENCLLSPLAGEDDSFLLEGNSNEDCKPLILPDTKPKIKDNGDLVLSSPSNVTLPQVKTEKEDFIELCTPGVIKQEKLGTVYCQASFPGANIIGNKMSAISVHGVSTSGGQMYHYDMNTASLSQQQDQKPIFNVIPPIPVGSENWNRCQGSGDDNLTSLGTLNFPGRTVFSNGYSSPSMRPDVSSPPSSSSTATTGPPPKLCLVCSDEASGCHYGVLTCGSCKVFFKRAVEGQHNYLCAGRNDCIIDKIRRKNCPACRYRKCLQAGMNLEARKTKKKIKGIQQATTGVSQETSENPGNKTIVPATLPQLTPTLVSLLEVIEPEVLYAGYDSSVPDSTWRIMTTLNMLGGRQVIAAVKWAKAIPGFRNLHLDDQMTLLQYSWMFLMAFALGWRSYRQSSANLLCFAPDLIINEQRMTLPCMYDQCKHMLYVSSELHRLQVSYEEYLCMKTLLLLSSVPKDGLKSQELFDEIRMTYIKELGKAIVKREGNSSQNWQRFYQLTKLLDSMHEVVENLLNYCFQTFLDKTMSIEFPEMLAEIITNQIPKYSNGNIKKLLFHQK

Structure (SMILES) | Ratio IC50 (T47D) | IC50 (Progesterone receptor) | IC50 (Glucocorticoid receptor)
CC#C[C@]1(O)CC[C@H]2[C@@H]3CCC4=CC(=O)CCC4=C3[C@@H](c3ccc4oc(CC)nc4c3)C[C@@]21C | 5 | 65 nM | 13 nM
CC#C[C@]1(O)CC[C@H]2[C@@H]3CCC4=CC(=O)CCC4=C3[C@@H](c3ccc4oc(C(F)(F)F)nc4c3)C[C@@]21C | 1.4 | 85 nM | 61 nM
CC#C[C@]1(NC=O)CC[C@H]2[C@@H]3CCC4=CC(=O)CCC4=C3[C@@H](c3ccc4ocnc4c3)C[C@@]21C | 0.7 | 41 nM | 60 nM
CC#C[C@]1(O)CC[C@H]2[C@@H]3CCC4=CC(=O)CCC4=C3[C@@H](c3ccc(N(C)C)cc3)C[C@@]21C | 0.9 |  | 
CC#C[C@]1(O)CC[C@H]2[C@@H]3CCC4=CC(=O)CCC4=C3[C@@H](c3ccc4ocnc4c3)C[C@@]21C | 2.2 | 101 nM | 45 nM
CC#C[C@]1(O)CC[C@H]2[C@@H]3CCC4=CC(=O)CCC4=C3[C@@H](c3ccc4oc(C)nc4c3)C[C@@]21C | 1.5 | 35 nM | 23 nM
CC#C[C@]1(NC=O)CC[C@H]2[C@@H]3CCC4=CC(=O)CCC4=C3[C@@H](c3ccc4oc(C(F)(F)F)nc4c3)C[C@@]21C | 0.3 | 46 nM | 142 nM
